1 compound from ChEMBL document CHEMBL4402562, “Discovery of Novel Peptidomimetic Boronate ClpP Inhibitors with Noncanonical Enzyme Mechanism as Potent Virulence Blockers in Vitro and in Vivo” (J Med Chem, 2020) can be followed below.

SMILES strings stand for the structures. Activity calls are given as the source filed them. The rule behind the calls is not given here.

Data set [1] deals with Staphylococcus aureus. Nature of the data set: Antivirulence activity against methicillin-resistant Staphylococcus aureus ATCC 33591 infected in BALB/c mouse model of skin abscess assessed as preservation of skin integrity at 1.5 to 3 mg/kg injected into shaved area of skin once daily for 4 days measured after 12 hrs post last dose by hematoxylin and eosin staining based optical microscopy. The format is functional, organism-based. In short, it runs like this:
(§1)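 Same MRSA ATCC 33591 skin-abscess model in female BALB/c mice (n=5/group), 40 µL compound at 1.5 or 3 mg/kg injected into the infected shaved skin once daily for 4 days. On day 4 infected skin and heart, liver, spleen, lung, kidney fixed in 4% paraformaldehyde, embedded, sectioned, H&E stained and examined by microscopy; PBS-treated uninfected and vehicle controls.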

For data set [2], the target named is 20S proteasome (Homo sapiens) (UniProt P49721+P20618+P28074+P28062+P28065+P28072+P25786+P25787+P25788+P25789+P28066+P60900+O14818+Q8TAA3+P40306+A5LHX3+P49720+P28070+Q99436). Nature of the data set: Inhibition of 20S proteasome (unknown origin) pre-incubated before Suc-LLVY-AM addition and measured after 1 hr by fluorescence based assay. The format is protein-complex assay.

The subject of data set [3] is Staphylococcus aureus. Description: Inhibition of virulence-related genes expression in methicillin-resistant Staphylococcus aureus ATCC 33591 assessed as reduction in lukS expression at 4 to 16 uM by qPCR analysis relative to control. The format is functional, organism-based. Put shortly:
(§2)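 Total RNA from 2×10⁸ CFU treated MRSA by liquid-nitrogen freeze-thaw and TRIzol; qPCR relative to gyrB endogenous control; three experiments, triplicate wells.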

The nature of data set [4]: Toxicity in BALB/c mouse model of skin abscess infected with methicillin-resistant Staphylococcus aureus ATCC 33591 assessed as increase in direct bilirubin levels at 1.5 to 3 mg/kg injected into shaved area of skin once daily for 4 days measured on day 14. In kind it is organism-based. As to conditions: in vivo, other, 96 h. In short, it runs like this: (§3)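 Infected BALB/c mice (n=5/group) dosed 1.5 or 3 mg/kg into the infected skin once daily for 4 days; blood collected on day 4 and day 14, centrifuged 3,500 rpm 15 min, serum biochemistry analysed.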

A short description of data set [5]: Toxicity in BALB/c mouse model of skin abscess infected with methicillin-resistant Staphylococcus aureus ATCC 33591 assessed as increase in direct bilirubin levels at 1.5 to 3 mg/kg injected into shaved area of skin once daily for 4 days. As to conditions: in vivo, other, 96 h. The format is organism-based. In short, it runs like this:
as §3

Data set [6] is described as follows: Toxicity in BALB/c mouse model of skin abscess infected with methicillin-resistant Staphylococcus aureus ATCC 33591 assessed as effect on body weight at 1.5 to 3 mg/kg injected into shaved area of skin once daily for 4 days measured every day. As to conditions: in vivo, other, 96 h. In kind it is organism-based. Put shortly:
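Female BALB/c mice, 6-8 weeks, n=5 per group, backs shaved and depilated 1 day before; 50 µL subcutaneous 1.7 × 10⁹ CFU/mL MRSA ATCC 33591. From 6 h post-infection, 40 µL vehicle, vancomycin 3 mg/kg, or compound 1.5 or 3 mg/kg injected at infection site once daily for 4 days; weight recorded daily. Skin homogenised in saline 12 h after last dose, plated on LB agar 37 °C ≥16 h; log10 CFU/abscess; t-test.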

Data set [7] can be described thus: Toxicity in BALB/c mouse model of skin abscess infected with methicillin-resistant Staphylococcus aureus ATCC 33591 assessed as effect on uric acid levels at 1.5 to 3 mg/kg injected into shaved area of skin once daily for 4 days. The format is organism-based. As to conditions: in vivo, other, 96 h. In short, it runs like this: as §3
The nature of data set [8]: Toxicity in BALB/c mouse model of skin abscess infected with methicillin-resistant Staphylococcus aureus ATCC 33591 assessed as effect on LDH levels at 1.5 to 3 mg/kg injected into shaved area of skin once daily for 4 days. The format is organism-based. As to conditions: in vivo, other, 96 h. Put shortly:
as §3

In data set [9] the test system is Staphylococcus aureus. Description: Inhibition of Staphylococcus aureus NCTC8325 with delta clpP assessed as reduction in bacteria-induced hemolysis of sheep erythrocytes by measuring hemoglobin release at 0.5 to 64 uM. The format is functional, organism-based. In short, it runs like this:
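S. aureus NCTC8325 ΔclpP grown in MHB from OD600 0.05 to ~0.6 at 37 °C, then 8 h with serially diluted inhibitor or DMSO. Culture supernatant mixed 1:1 with 5% sheep erythrocytes, centrifuged 1,500 rpm for 15 min, hemoglobin at 545 nm. Thrice, triplicate tubes.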

Data set [10] in a line: Toxicity in BALB/c mouse model of skin abscess infected with methicillin-resistant Staphylococcus aureus ATCC 33591 assessed as effect on albumin levels at 1.5 to 3 mg/kg injected into shaved area of skin once daily for 4 days. In kind it is organism-based. To be noted: in vivo, other, 96 h. Put shortly: as §3
Data set [11] deals with Staphylococcus aureus. Description: Antivirulence activity against methicillin-resistant Staphylococcus aureus ATCC 33591 infected in BALB/c mouse model of skin abscess assessed as reduction in interstitium thickening at 1.5 to 3 mg/kg injected into shaved area of skin once daily for 4 days measured after 12 hrs post last dose by hematoxylin and eosin staining based optical microscopy. The format is functional, organism-based. In short, it runs like this:
as §1

The test system of data set [12] is Staphylococcus aureus. Nature of the data set: Inhibition of virulence-related genes expression in methicillin-resistant Staphylococcus aureus ATCC 33591 assessed as reduction in agrB expression at 16 uM by qPCR analysis relative to control. The format is functional. Put shortly:
as §2

Data set [13] has as its target T1, ATP-dependent Clp protease proteolytic subunit (Staphylococcus aureus (strain NCTC 8325)) (UniProt Q2G036).
T1 sequence (whole entry): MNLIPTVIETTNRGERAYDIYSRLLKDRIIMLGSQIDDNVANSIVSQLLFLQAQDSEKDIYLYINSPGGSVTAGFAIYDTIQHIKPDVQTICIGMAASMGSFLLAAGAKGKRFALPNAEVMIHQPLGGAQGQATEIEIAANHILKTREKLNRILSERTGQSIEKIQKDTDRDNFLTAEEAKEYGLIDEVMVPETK
Nature of the data set: Inhibition of N-terminal His6-sumo-tagged full length Staphylococcus aureus ClpP expressed in Escherichia coli […] (DE3) assessed as Kinact/Ki ratio […] and measured after 1 hr by fluorescence based assay.

Data set [14] is described as follows: Toxicity in BALB/c mouse model of skin abscess infected with methicillin-resistant Staphylococcus aureus ATCC 33591 assessed as effect on total protein levels at 1.5 to 3 mg/kg injected into shaved area of skin once daily for 4 days. In kind it is organism-based. As to conditions: in vivo, other, 96 h. In short, it runs like this: as §3
The target in data set [15] is T1, ATP-dependent Clp protease proteolytic subunit (Staphylococcus aureus (strain NCTC 8325)). Nature of the data set: Potency index, ratio of IC50 for BTZ to IC50 for test compound for inhibition of ClpP in methicillin-resistant Staphylococcus aureus ATCC 33591 assessed as reduction in bacteria-induced hemolysis of sheep erythrocytes by measuring hemoglobin release incubated for 15 mins.

Data set [16] concerns the target Coagulation factor X (Homo sapiens) (UniProt P00742). Nature of the data set: Inhibition of human F10a up to 100 uM pre-incubated for 10 mins before Pefachrome Fxa addition and measured after […] based assay.
A short description of data set [17]: Inhibition of AlgW (unknown origin) up to 100 uM pre-incubated for 10 mins before Abz-T-V-A-W-pNA addition and measured after 1 hr by fluorescence based assay.
The target of data set [18] is T1, ATP-dependent Clp protease proteolytic subunit (Staphylococcus aureus (strain NCTC 8325)). Nature of the data set: Inhibition of ClpP in Staphylococcus aureus NCTC8325 with complemented deltaclpP/pYJ335::clpP (deltaclpP+) assessed as reduction in bacteria-induced hemolysis of sheep erythrocytes by measuring hemoglobin release incubated for 15 mins. Put shortly:
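S. aureus strains grown overnight in MHB, diluted to OD600 0.05, then grown at 37 °C to OD600 ~0.6. Serially diluted inhibitor or DMSO added for 8 h more growth. Supernatant mixed 1:1 with 5% sheep erythrocytes, spun 1,500 rpm for 15 min, hemoglobin read at 545 nm. EC50 by nonlinear fit; thrice, triplicate tubes.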

Coagulation factor X (Homo sapiens), sequence (P00742 41-179 limits assumed): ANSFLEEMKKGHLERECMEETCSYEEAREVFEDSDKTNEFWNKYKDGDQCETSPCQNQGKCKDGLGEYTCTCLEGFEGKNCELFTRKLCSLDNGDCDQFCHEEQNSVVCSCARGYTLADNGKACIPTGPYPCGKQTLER
Coagulation factor X (Homo sapiens), sequence (P00742 235-488 limits assumed): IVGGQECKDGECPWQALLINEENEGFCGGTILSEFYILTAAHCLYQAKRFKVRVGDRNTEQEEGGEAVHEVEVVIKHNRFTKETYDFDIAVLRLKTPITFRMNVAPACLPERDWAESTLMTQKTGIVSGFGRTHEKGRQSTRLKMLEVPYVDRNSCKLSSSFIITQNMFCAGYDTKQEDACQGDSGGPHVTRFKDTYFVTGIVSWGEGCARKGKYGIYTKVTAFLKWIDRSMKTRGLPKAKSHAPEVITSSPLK

For `CC(C)C[C@H](NC(=O)[C@H](Cc1c[nH]c2ccccc12)NC(=O)c1cc(Cl)ccc1Cl)B(O)O`, the result in data set [1] and in data set [11] was Active. Also, the inhibition entry in data set [2] and in data set [3] was “Active” throughout. Moreover, the Activity result is given as “Non-Toxic” in data set [4]; “Toxic” in data set [5]; “Non-Toxic” in [6]; “Non-Toxic” in data set [7]; “Non-Toxic” in data set [8]; “Non-Toxic” in [10]. The Activity result in [14] is “Non-Toxic”. The inhibition result in [9], in data set [16] and in data set [17] was “inactive” in each case. Besides, the “fold change (FC)” value in data set [12] was determined as 2. The Ratio in [13] stood at 16.7 ×10² /s.M. Also, the Ratio IC50 in [15] was 30. For the same compound, the inhibition result in [18] was “Dose-dependent effect”.
